# Tests used:
# [1] = system: JIMT-1 breast cancer cells; assay: MTT dose response assay, JIMT-1 cells in 2D and 3D PCL 96-well plates; format: cell-based, human; conditions: JIMT-1, 2D culture, hypoxia (1 % O2), 72 h, mean of three experiments ± SEM
# In short: (§1)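 Accutase-detached cells seeded at 7000 (2D) or 21,000 (3D; O2-plasma-treated, ethanol-sterilized PCL fibre-mesh wells) per 180 μL. After 24 h normoxic attachment, compound added, then 72 h at 18 % O2/5 % CO2 or 1 % O2. MTT (20 μL of 5 mg/mL) 2 h; formazan dissolved in DMSO (2D 15 min, 3D 2 h shaking); absorbance background-subtracted. IC50 = 50 % MTT reduction; ≥3 experiments, 3–6 wells/concentration.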
# [2] = system: human dermal fibroblasts (HDFs); assay: MTT dose response assay, HDFs in 2D and 3D PCL 96-well plates; format: cell-based; conditions: HDF, 72 h, mean of three experiments ± SEM
# In short: as §1
# JIMT-1 cells = conditions: JIMT-1, 2D cultures, normoxia, FBS-supplemented medium; cited from earlier work
substance,measurement,setting,value
salinomycin analogue 20-ethyl carbonate-Na [SAEC],IC50,[1],80.4 ± 13.3 nM
same,IC50,"[2]; 2D culture, hypoxia (1 % O2)",239 ± 6.2 nM
same,IC50,"[2]; 2D culture, normoxia (18 % O2)",97.7 ± 11.8 nM
same,IC50,"[2]; 3D culture, hypoxia (1 % O2)",316 ± 35.1 nM
same,IC50,"[2]; 3D culture, normoxia (18 % O2)",150 ± 34.4 nM
same,IC50,JIMT-1 cells,90 ± 0.02 nM

# Reference: paper PMC8024882 (Toxicology Reports, 2021)
